Laboratory results taken from ChEMBL document CHEMBL3792373, “Anti-methicillin resistant Staphylococcus aureus activity, synergism with oxacillin and molecular docking studies of metronidazole-triazole hybrids” (Eur J Med Chem, 2016).
Converted amounts (≈) assume the structure as drawn.

Tests used:
Staphylococcus aureus [1] = test: Antimicrobial activity against methicillin-resistant Staphylococcus aureus isolate 4a after 24 hrs by agar plate dilution method in presence of oxacillin (1:1); type: functional
Method in brief: (§1)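 Test compound and oxacillin mixed 1:1, each at 32 µg/mL in the mixture, then serially diluted into agar plates. Clinical MRSA isolates at McFarland 0.5 in water were spotted onto the plates and incubated 24 h at 37 °C. Growth was read as white spots. NCTC 6571 S. aureus served as the dilution-series control.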

Staphylococcus aureus [2] = test: Antimicrobial activity against methicillin-resistant Staphylococcus aureus isolate 6a after 24 hrs by agar plate dilution method in presence of oxacillin (1:1); type: functional
Method in brief: (§2)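 Clinical MRSA isolates, from axilla/nasal swabs and identified by mannitol salt agar, Gram stain and coagulase test. […] Inoculum adjusted to McFarland 0.5 in water. Plates incubated 24 h at 37 °C and scored for growth spots. Dilution series quality-controlled with S. aureus NCTC 6571. Combination lines used a 1:1 mixture with oxacillin.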

Staphylococcus aureus [3] = test: Antimicrobial activity against methicillin-resistant Staphylococcus aureus isolate 8a after 24 hrs by agar plate dilution method in presence of oxacillin (1:1); type: functional; method in brief: as §2
Staphylococcus aureus [4] = test: Antimicrobial activity against methicillin-resistant Staphylococcus aureus isolate 11a after 24 hrs by agar plate dilution method in presence of oxacillin (1:1); type: functional; method in brief: as §1
Staphylococcus aureus [5] = test: Antimicrobial activity against methicillin-resistant Staphylococcus aureus isolate 12a after 24 hrs by agar plate dilution method in presence of oxacillin (1:1); type: functional; method in brief: as §1
Staphylococcus aureus [6] = test: Antimicrobial activity against methicillin-resistant Staphylococcus aureus isolate 18a after 24 hrs by agar plate dilution method in presence of oxacillin (1:1); type: functional; method in brief: as §1
Staphylococcus aureus [7] = test: Antimicrobial activity against methicillin-resistant Staphylococcus aureus isolate 20a after 24 hrs by agar plate dilution method in presence of oxacillin (1:1); type: functional; method in brief: as §1
Staphylococcus aureus [8] = test: Antimicrobial activity against methicillin-resistant Staphylococcus aureus isolate 21a after 24 hrs by agar plate dilution method in presence of oxacillin (1:1); type: functional; method in brief: as §1
Staphylococcus aureus [9] = test: Antimicrobial activity against methicillin-resistant Staphylococcus aureus isolate 25a after 24 hrs by agar plate dilution method in presence of oxacillin (1:1); type: functional; method in brief: as §1
Staphylococcus aureus [10] = test: Antimicrobial activity against methicillin-resistant Staphylococcus aureus isolate 26a after 24 hrs by agar plate dilution method in presence of oxacillin (1:1); type: functional; method in brief: as §1
Staphylococcus aureus [11] = test: Antimicrobial activity against methicillin-resistant Staphylococcus aureus isolate 29a after 24 hrs by agar plate dilution method in presence of oxacillin (1:1); type: functional; method in brief: as §1
Staphylococcus aureus [12] = test: Bactericidal activity against methicillin-resistant Staphylococcus aureus isolate 1a assessed as reduction in colony counts at 32 ug/ml after 8 hrs by pour plate method (reference value: 8.30 +/- 0.442 log10CFU/ml); type: functional
Staphylococcus aureus [13] = test: Bactericidal activity against methicillin-resistant Staphylococcus aureus isolate 1a assessed as reduction in colony counts at 32 ug/ml after 12 hrs by pour plate method (reference value: 10.12 +/- 0.428 log10CFU/ml); type: functional
Staphylococcus aureus [14] = test: Bactericidal activity against methicillin-resistant Staphylococcus aureus isolate 1a assessed as reduction in colony counts at 32 ug/ml after 20 hrs by pour plate method (reference value: 12.73 +/- 0.223 log10CFU/ml); type: functional
[15] = Cytotoxicity against human THP1 cells upto 50 uM treated 3 times per week for 14 days by MTT assay; type: cell-based; settings: thp-1, 336 h
Staphylococcus aureus [16] = test: Bactericidal activity against methicillin-resistant Staphylococcus aureus isolate 1a assessed as reduction in colony counts at 32 ug/ml after 4 hrs by pour plate method in presence of oxacillin (1:1) (reference value: 6.14 +/- 0.456 log10CFU/ml); type: functional
Staphylococcus aureus [17] = test: Bactericidal activity against methicillin-resistant Staphylococcus aureus isolate 1a assessed as reduction in colony counts at 32 ug/ml after 12 hrs by pour plate method in presence of oxacillin (1:1) (reference value: 10.12 +/- 0.428 log10CFU/ml); type: functional
Staphylococcus aureus [18] = test: Bactericidal activity against methicillin-resistant Staphylococcus aureus isolate 1a assessed as reduction in colony counts at 32 ug/ml after 16 hrs by pour plate method in presence of oxacillin (1:1) (reference value: 12.50 +/- 0.291 log10CFU/ml); type: functional
Staphylococcus aureus [19] = test: Antimicrobial activity against methicillin-resistant Staphylococcus aureus isolate 2a after 24 hrs by agar plate dilution method; type: functional
Method in brief: (§3)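 Clinical MRSA isolates from axilla/nasal swabs, identified by mannitol salt agar, Gram stain and coagulase test. Agar plate dilution with compound series 0.03–128 µg/mL. Inoculum suspended in water to McFarland 0.5. Incubation 24 h at 37 °C. MIC read as the lowest level without white growth spots. Dilution series quality-controlled with S. aureus NCTC 6571.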

Staphylococcus aureus [20] = test: Antimicrobial activity against methicillin-resistant Staphylococcus aureus isolate 5a after 24 hrs by agar plate dilution method; type: functional; method in brief: as §2
Staphylococcus aureus [21] = test: Antimicrobial activity against methicillin-resistant Staphylococcus aureus isolate 6a after 24 hrs by agar plate dilution method; type: functional; method in brief: as §2
Staphylococcus aureus [22] = test: Antimicrobial activity against methicillin-resistant Staphylococcus aureus isolate 7a after 24 hrs by agar plate dilution method; type: functional; method in brief: as §2
Staphylococcus aureus [23] = test: Antimicrobial activity against methicillin-resistant Staphylococcus aureus isolate 9a after 24 hrs by agar plate dilution method; type: functional; method in brief: as §2
Staphylococcus aureus [24] = test: Antimicrobial activity against methicillin-resistant Staphylococcus aureus isolate 10a after 24 hrs by agar plate dilution method; type: functional; method in brief: as §3
Staphylococcus aureus [25] = test: Antimicrobial activity against methicillin-resistant Staphylococcus aureus isolate 12a after 24 hrs by agar plate dilution method; type: functional; method in brief: as §3
Staphylococcus aureus [26] = test: Antimicrobial activity against methicillin-resistant Staphylococcus aureus isolate 14a after 24 hrs by agar plate dilution method; type: functional; method in brief: as §3
Staphylococcus aureus [27] = test: Antimicrobial activity against methicillin-resistant Staphylococcus aureus isolate 16a after 24 hrs by agar plate dilution method; type: functional; method in brief: as §3
Staphylococcus aureus [28] = test: Antimicrobial activity against methicillin-resistant Staphylococcus aureus isolate 17a after 24 hrs by agar plate dilution method; type: functional; method in brief: as §3
Staphylococcus aureus [29] = test: Antimicrobial activity against methicillin-resistant Staphylococcus aureus isolate 20a after 24 hrs by agar plate dilution method; type: functional; method in brief: as §3
Staphylococcus aureus [30] = test: Antimicrobial activity against methicillin-resistant Staphylococcus aureus isolate 21a after 24 hrs by agar plate dilution method; type: functional; method in brief: as §3
Staphylococcus aureus [31] = test: Antimicrobial activity against methicillin-resistant Staphylococcus aureus isolate 22a after 24 hrs by agar plate dilution method; type: functional; method in brief: as §3
Staphylococcus aureus [32] = test: Antimicrobial activity against methicillin-resistant Staphylococcus aureus isolate 24a after 24 hrs by agar plate dilution method; type: functional; method in brief: as §3
Staphylococcus aureus [33] = test: Antimicrobial activity against methicillin-resistant Staphylococcus aureus isolate 27a after 24 hrs by agar plate dilution method; type: functional; method in brief: as §3
Staphylococcus aureus [34] = test: Antimicrobial activity against methicillin-resistant Staphylococcus aureus isolate 28a after 24 hrs by agar plate dilution method; type: functional; method in brief: as §3

Compound: Cc1ncc([N+](=O)[O-])n1CCn1cc(COc2c(Cl)cccc2Cl)nn1
- MIC (Staphylococcus aureus [1]): 2 µg/mL
- MIC (Staphylococcus aureus [2]): 1 µg/mL
- MIC (Staphylococcus aureus [3]): 1 µg/mL
- MIC (Staphylococcus aureus [4]): 1 µg/mL
- MIC (Staphylococcus aureus [5]): 2 µg/mL
- MIC (Staphylococcus aureus [6]): 4 µg/mL
- MIC (Staphylococcus aureus [7]): 2 µg/mL
- MIC (Staphylococcus aureus [8]): 1 µg/mL
- MIC (Staphylococcus aureus [9]): 4 µg/mL
- MIC (Staphylococcus aureus [10]): 4 µg/mL
- MIC (Staphylococcus aureus [11]): 4 µg/mL
- Activity (Staphylococcus aureus [12]): 6.05 log10CFU/ml
- Activity (Staphylococcus aureus [13]): 5.96 log10CFU/ml
- Activity (Staphylococcus aureus [14]): 5.57 log10CFU/ml
- Activity [15]: Non-toxic
- Activity (Staphylococcus aureus [16]): 5.5 log10CFU/ml
- Activity (Staphylococcus aureus [17]): 5.91 log10CFU/ml
- Activity (Staphylococcus aureus [18]): 4.52 log10CFU/ml
- MIC (Staphylococcus aureus [19]): 4 µg/mL (≈ 10.1 µM)
- MIC (Staphylococcus aureus [20]): 4 µg/mL (≈ 10.1 µM)
- MIC (Staphylococcus aureus [21]): 4 µg/mL (≈ 10.1 µM)
- MIC (Staphylococcus aureus [22]): 4 µg/mL (≈ 10.1 µM)
- MIC (Staphylococcus aureus [23]): 8 µg/mL (≈ 20.1 µM)
- MIC (Staphylococcus aureus [24]): > 128 µg/mL
- MIC (Staphylococcus aureus [25]): 32 µg/mL (≈ 80.6 µM)
- MIC (Staphylococcus aureus [26]): > 128 µg/mL
- MIC (Staphylococcus aureus [27]): 32 µg/mL (≈ 80.6 µM)
- MIC (Staphylococcus aureus [28]): 32 µg/mL (≈ 80.6 µM)
- MIC (Staphylococcus aureus [29]): > 128 µg/mL
- MIC (Staphylococcus aureus [30]): 4 µg/mL (≈ 10.1 µM)
- MIC (Staphylococcus aureus [31]): > 128 µg/mL
- MIC (Staphylococcus aureus [32]): > 128 µg/mL
- MIC (Staphylococcus aureus [33]): 64 µg/mL (≈ 161 µM)
- MIC (Staphylococcus aureus [34]): 128 µg/mL (≈ 322 µM)
